Experiment [1] deals with T1, Asparagine synthetase [glutamine-hydrolyzing] (Homo sapiens, UniProt P08243).
T1 sequence (P08243 whole entry): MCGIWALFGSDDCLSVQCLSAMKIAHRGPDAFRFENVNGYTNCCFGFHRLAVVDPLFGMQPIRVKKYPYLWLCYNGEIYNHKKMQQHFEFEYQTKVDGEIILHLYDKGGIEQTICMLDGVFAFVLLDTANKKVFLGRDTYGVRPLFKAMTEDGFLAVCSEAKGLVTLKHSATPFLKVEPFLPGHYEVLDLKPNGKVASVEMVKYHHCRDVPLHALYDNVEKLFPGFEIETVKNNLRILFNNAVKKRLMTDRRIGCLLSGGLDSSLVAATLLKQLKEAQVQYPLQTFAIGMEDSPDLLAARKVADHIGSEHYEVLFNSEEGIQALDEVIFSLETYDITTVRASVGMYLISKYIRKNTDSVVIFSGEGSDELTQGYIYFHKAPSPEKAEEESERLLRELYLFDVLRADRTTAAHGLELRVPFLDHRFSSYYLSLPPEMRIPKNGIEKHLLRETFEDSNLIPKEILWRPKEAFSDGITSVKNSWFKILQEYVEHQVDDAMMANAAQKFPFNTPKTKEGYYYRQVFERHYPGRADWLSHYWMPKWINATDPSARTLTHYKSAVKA
As to the kind of experiment: Inhibition of human recombinant ASNS expressed in Sf9 cells assessed as assessed as overall inhibition constant for ammonia dependent production of inorganic pyrophosphate by spectrophotometry analysis. The method in brief:
(§1)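 PPi formation was coupled to NADH loss at 340 nm over 20 min. Progress curves at fixed inhibitor levels were fitted, and Ki was taken from k versus [I] with Ka 0.1 mM. Duplicates.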

Experiment [2] has as its target T1, Asparagine synthetase [glutamine-hydrolyzing]. As to the kind of experiment: Inhibition of human recombinant ASNS expressed in Sf9 cells assessed as overall inhibition constant for glutamine dependent production of inorganic pyrophosphate by spectrophotometry analysis.
For experiment [3] the target is unchanged. As to the kind of experiment: Inhibition of human recombinant ASNS expressed in Sf9 cells assessed as initial inhibition constant for glutamine dependent production of inorganic pyrophosphate by spectrophotometry analysis.
The target is the same in experiment [4]. As to the kind of experiment: Inhibition of human recombinant ASNS expressed in Sf9 cells assessed as assessed as initial inhibition constant for ammonia dependent production of inorganic pyrophosphate by spectrophotometry analysis. A digest of the protocol: as §1
Experiment [5] deals with MOLT-4. As to the kind of experiment: Cytotoxicity against human ASNase-resistant MOLT4 cells assessed as cell viability at 0.06 mM after 48 hrs by MTS assay in absence of ASNase. Type of experiment: functional, cell-based. The method in brief:
(§2)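 MOLT-4R cells grown in RPMI 1640 with 10% heat-inactivated FBS and penicillin-streptomycin at 37°C under 5% CO2. Cells were exposed to 10-1000 µM inhibitor, with or without 1 U/mL ASNase, for 48 h. Read-out was MTS at 490 nm, as titer relative to untreated cells at t=0; mean ± SD of triplicates.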

Experiment [6] deals with MOLT-4. As to the kind of experiment: Cytotoxicity against human ASNase-sensitive MOLT4 cells assessed as cell viability at 130 uM after 48 hrs by MTS assay. Type of experiment: functional, cell-based. The method in brief:
(§3)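 The ASNase-sensitive MOLT-4S line was kept in RPMI 1640 with 10% heat-inactivated FBS and penicillin-streptomycin at 37°C, 5% CO2. They were incubated 48 h with 10-1000 µM compound and no ASNase. Viability was measured by MTS (OD 490) relative to t=0 cell number; mean ± SD of triplicates.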
In general terms: Tetrazolium assays rely on reduction of a dye to a coloured formazan, in cell work by metabolically active cells.

For experiment [7], the system named is MOLT-4. As to the kind of experiment: Cytotoxicity against human ASNase-sensitive MOLT4 cells assessed as cell viability at 250 to 500 uM after 48 hrs by MTS assay. It is filed as functional, cell-based. A digest of the protocol: as §3
Experiment [8] relates to MOLT-4. As to the kind of experiment: Cytotoxicity against human ASNase-resistant MOLT4 cells assessed as cell viability at 130 uM after 48 hrs by MTS assay in presence of ASNase. It is filed as functional, cell-based. A digest of the protocol:
as §2

Experiment [9] has as its system MOLT-4. As to the kind of experiment: Cytotoxicity against human ASNase-resistant MOLT4 cells assessed as cell viability at 0.13 mM after 48 hrs by MTS assay in absence of ASNase. Type of experiment: functional, cell-based. The method in brief: as §2
Experiment [10] deals with MOLT-4. As to the kind of experiment: Cytotoxicity against human ASNase-resistant MOLT4 cells assessed as cell viability at 250 uM after 48 hrs by MTS assay in presence of ASNase. It is filed as functional, cell-based. The method in brief:
as §2

Experiment [11] deals with MOLT-4. As to the kind of experiment: Cytotoxicity against human ASNase-resistant MOLT4 cells assessed as cell viability at 0.06 mM after 48 hrs by MTS assay in presence of ASNase. It is filed as functional, cell-based. The method in brief:
as §2

The test system of experiment [12] is MOLT-4. As to the kind of experiment: Cytotoxicity against human ASNase-resistant MOLT4 cells assessed as cell viability after 48 hrs by MTS assay in absence of ASNase relative to sulfoximine 1.
The subject of experiment [13] is MOLT-4. As to the kind of experiment: Cytotoxicity against human ASNase-resistant MOLT4 cells assessed as cell viability after 48 hrs by MTS assay in absence of ASNase. It is filed as functional, cell-based. The method in brief:
as §2

The subject of experiment [14] is MOLT-4. As to the kind of experiment: Cytotoxicity against human ASNase-resistant MOLT4 cells assessed as cell viability at >500 uM after 48 hrs by MTS assay in absence of ASNase.

pKi: −log10 of the molar value. Calls of active or inactive are those of the source. The calls are words filed in the database; no cut-off is given here.

For `C[S+]([O-])(CCC(=O)O)=NP(=O)(O)OC[C@H]1O[C@@H](n2cnc3c(N)ncnc32)[C@H](O)[C@@H]1O` (mixture of isomers), the negative logarithm of the Ki (pKi) (as a rule, −log10 of the Ki, conventionally taken in molar units) was 6.51 in experiment [1], 6.08 in [2], 5.35 in experiment [3] and 5.52 in [4].

Take `C[S+]([O-])(C[C@H](N)C(=O)O)=NP(=O)(O)OC[C@H]1O[C@@H](n2cnc3c(N)ncnc32)[C@H](O)[C@@H]1O` (mixture of isomers): the negative logarithm of the Ki (pKi) in experiment [1] was 8.60; in [2] it was 7.62; in experiment [3], 6.00; in [4], 6.55.

Regarding `C[S+]([O-])(CCN)=NP(=O)(O)OC[C@H]1O[C@@H](n2cnc3c(N)ncnc32)[C@H](O)[C@@H]1O` (mixture of isomers), the outcome in the experiment on MOLT-4 [5] and in the experiment on MOLT-4 [11] was inactive. Moreover, the pKi was 7.48 in experiment [1], 8.10 in [2], 6.31 in experiment [3] and 6.35 in experiment [4]. Besides, the outcome in the experiment with MOLT-4 [6], in the experiment on MOLT-4 [7], in the experiment on MOLT-4 [8], in the experiment with MOLT-4 [9], with MOLT-4 [10] and with MOLT-4 [14] was Active. Further, in the experiment with MOLT-4 [12], the “fold change (FC)” value is reported as 7. Moreover, the Activity entry in the experiment on MOLT-4 [13] was “Dose-dependent effect”.

The values are drawn from ChEMBL document CHEMBL2150922, “A sulfoximine-based inhibitor of human asparagine synthetase kills L-asparaginase-resistant leukemia cells” (Bioorg Med Chem, 2012).
